# Assay results taken from ChEMBL document CHEMBL1138635, “Myxopyronin B analogs as inhibitors of RNA polymerase, synthesis and biological evaluation” (Bioorg Med Chem Lett, 2004).
# Legend:
# [1] = target: DNA-directed RNA polymerase subunit beta (Escherichia coli K-12) (UniProt P0A8V2); test: In vitro percent inhibition against RNA polymerase of Escherichia coli in nucleotide coupled NADPH/pyrophosphate release assay at 10 uM; type: functional
# Outline: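 E. coli RNA polymerase activity measured in a nucleotide-coupled NADPH/pyrophosphate release assay. NADPH was read by fluorescence (emission ~440 nm) rather than absorbance at 340 nm. For weaker inhibitors, percent inhibition was recorded at 10 µM instead of an IC50.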
# [2] = test system: Escherichia coli; test: Minimum inhibitory concentration against Escherichia coli (Tol C); type: functional
# Outline: (§1)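 Growth inhibition by serial dilution. MIC reported in µg/mL as the average of triplicate measurements.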
# [3] = test system: Staphylococcus aureus; test: Minimum inhibitory concentration against Staphylococcus aureus; type: functional; outline: as §1
# [4] = test system: Escherichia coli; test: Minimum inhibitory concentration against Escherichia coli; type: functional; outline: as §1
# [5] = target: DNA-directed RNA polymerase subunit beta (Escherichia coli K-12, UniProt P0A8V2); test: In vitro inhibitory activity against RNA polymerase of Escherichia coli
# Outline: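 E. coli RNAP activity measured by a nucleotide-coupled assay that links pyrophosphate release to NADPH. NADPH was read by fluorescence (emission ~440 nm) instead of absorbance at 340 nm. IC50 was determined; for weak inhibitors, percent inhibition at 10 µM was reported instead. Selected compounds were also tested by radiolabeled nucleotide incorporation into RNA.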
# Chain of DNA-directed RNA polymerase subunit beta (Escherichia coli K-12) (P0A8V2 whole entry, looked up): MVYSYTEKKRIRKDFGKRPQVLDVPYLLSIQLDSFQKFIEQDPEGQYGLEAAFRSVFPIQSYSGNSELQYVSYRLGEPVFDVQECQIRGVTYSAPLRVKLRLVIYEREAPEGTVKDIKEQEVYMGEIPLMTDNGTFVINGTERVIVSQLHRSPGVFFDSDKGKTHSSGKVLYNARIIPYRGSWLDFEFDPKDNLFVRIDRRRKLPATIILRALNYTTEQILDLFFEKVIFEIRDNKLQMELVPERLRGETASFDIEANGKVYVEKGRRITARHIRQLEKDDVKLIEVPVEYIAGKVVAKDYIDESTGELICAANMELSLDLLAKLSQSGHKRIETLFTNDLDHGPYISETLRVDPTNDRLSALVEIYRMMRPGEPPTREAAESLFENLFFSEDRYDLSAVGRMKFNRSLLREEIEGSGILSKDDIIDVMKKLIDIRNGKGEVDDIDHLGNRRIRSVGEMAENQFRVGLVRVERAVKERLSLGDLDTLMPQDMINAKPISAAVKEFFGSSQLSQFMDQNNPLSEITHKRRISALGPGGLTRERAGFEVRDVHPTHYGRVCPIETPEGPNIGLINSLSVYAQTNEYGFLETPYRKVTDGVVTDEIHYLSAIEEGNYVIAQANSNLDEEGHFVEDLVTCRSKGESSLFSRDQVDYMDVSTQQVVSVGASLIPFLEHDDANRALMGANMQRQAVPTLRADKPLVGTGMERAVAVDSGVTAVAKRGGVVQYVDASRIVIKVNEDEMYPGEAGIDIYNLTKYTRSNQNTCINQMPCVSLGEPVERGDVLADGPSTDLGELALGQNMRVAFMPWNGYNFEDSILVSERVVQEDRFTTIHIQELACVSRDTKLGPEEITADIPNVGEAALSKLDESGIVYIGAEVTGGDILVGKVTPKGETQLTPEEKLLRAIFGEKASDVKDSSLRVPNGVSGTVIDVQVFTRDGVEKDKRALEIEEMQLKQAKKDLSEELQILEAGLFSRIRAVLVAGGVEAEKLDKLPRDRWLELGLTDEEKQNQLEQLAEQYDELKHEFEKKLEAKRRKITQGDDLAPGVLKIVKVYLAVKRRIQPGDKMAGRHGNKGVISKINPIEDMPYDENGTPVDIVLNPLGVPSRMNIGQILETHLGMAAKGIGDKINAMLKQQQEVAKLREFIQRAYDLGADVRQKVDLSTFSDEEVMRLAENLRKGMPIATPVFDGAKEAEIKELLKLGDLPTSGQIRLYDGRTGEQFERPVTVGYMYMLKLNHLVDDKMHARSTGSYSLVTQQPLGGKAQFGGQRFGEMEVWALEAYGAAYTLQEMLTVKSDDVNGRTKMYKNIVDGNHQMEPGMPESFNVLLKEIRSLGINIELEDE
# Chain of DNA-directed RNA polymerase subunit beta (P0A8V2 whole entry): as the sequence (P0A8V2 whole entry, looked up) above
inhibition [1],MIC [2],MIC [3],MIC [4],Structure (SMILES),IC50 [5]
< 20%,> 64 µg/mL,> 64 µg/mL,> 64 µg/mL,CCCC/C(C)=C/CNC(=O)c1c(O)cc(C(C)CC/C=C/NC(=O)OC)oc1=O (centres undefined),
70%,32 µg/mL,64 µg/mL,> 64 µg/mL,CCCC/C(C)=C/C=C/C(=O)c1c(O)cc(C(C)CC/C=C/NC(=O)OC)oc1=O (centres undefined),
< 20%,> 64 µg/mL,> 64 µg/mL,> 64 µg/mL,CCCC/C(C)=C/C=C(\C)C(=O)c1c(O)cc(C(C)Cc2ccc(NC(=O)OC)cc2)oc1=O (centres undefined),
< 20%,> 64 µg/mL,> 64 µg/mL,> 64 µg/mL,CCC(=O)c1c(O)cc(C(C)CC/C=C/NC(=O)OC)oc1=O (centres undefined),
< 20%,> 64 µg/mL,> 64 µg/mL,> 64 µg/mL,CCCC/C(C)=C/C=C(\C)C(=O)c1c(O)cc(C(C)CC/C=C/C(=O)OC)oc1=O (centres undefined),
< 20%,> 64 µg/mL,> 64 µg/mL,> 64 µg/mL,CCCC/C(C)=C/C=C(\C)C(=O)c1c(O)cc(C(C)CC/C=C/NC(=O)OCCN(C)C)oc1=O (centres undefined),
< 20%,> 64 µg/mL,> 64 µg/mL,> 64 µg/mL,CCCC/C(C)=C/C=C(\C)C(=O)c1c(O)cc(C(C)CC/C=C/NC(=O)OCCN2CCOCC2)oc1=O (centres undefined),
< 20%,> 64 µg/mL,> 64 µg/mL,> 64 µg/mL,CCCC/C(C)=C/C=C(\C)C(=O)c1c(O)cc(C(C)Cc2cccc(NC(=O)OC)c2)oc1=O (centres undefined),
< 20%,> 64 µg/mL,> 64 µg/mL,> 64 µg/mL,CCCC/C(C)=C/C=C(\C)C(=O)c1c(O)cc(C(C)CCCC=O)oc1=O (centres undefined),

Structure (SMILES),inhibition [1],MIC [2],MIC [3],MIC [4],IC50 [5]
CCCC/C(C)=C/C=C(\C)C(=O)c1c(O)cc(C(C)CC/C=C/NC(=O)OC)oc1=O (centres undefined),,2 µg/mL,1 µg/mL,> 64 µg/mL,0.92 µM
CCCC/C(C)=C/C=C(\C)C(=O)c1c(O)cc(C(C)CC/C=C\NC(=O)OC)oc1=O (centres undefined),,4 µg/mL,4 µg/mL,> 64 µg/mL,1.26 µM
CCCC/C(C)=C/C=C(\C)C(=O)c1c(O)cc(C(C)CCCCNC(=O)OC)oc1=O (centres undefined),,8 µg/mL,64 µg/mL,> 64 µg/mL,4 µM
CCCC/C(C)=C/C=C(\C)C(=O)c1c(O)cc(CCC/C=C/NC(=O)OC)oc1=O [DESMETHYL MYXOPYRONIN B],,1 µg/mL,4 µg/mL,> 64 µg/mL,0.34 µM
CCCC/C=C/C=C(\C)C(=O)c1c(O)cc(C(C)CC/C=C/NC(=O)OC)oc1=O (centres undefined),,2 µg/mL,16 µg/mL,> 64 µg/mL,1.04 µM
CCCC/C(C)=C/C=C(\C)C(=O)c1c(OC)cc(C(C)CC/C=C/NC(=O)OC)oc1=O (centres undefined),,> 64 µg/mL,> 64 µg/mL,> 64 µg/mL,4.2 µM
CCCC/C(C)=C\C=C(\C)C(=O)c1c(O)cc(C(C)CC/C=C/NC(=O)OC)oc1=O (centres undefined),,16 µg/mL,16 µg/mL,> 64 µg/mL,2.5 µM
